Measured values taken from ChEMBL document CHEMBL1128448, “Synthesis and antifungal activity of new azole derivatives containing an N-acylmorpholine ring” (1995).
In brackets after ≈: the same amount, converted by molar mass.

Columns and labels:
[1] = tested on: Candida parapsilosis; assay: In vitro evaluation of minimum inhibitory concentration against Candida parapsilosis 61; assay type: functional
Method in brief: (§1)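 Stocks are 800 μg/mL in 50% ethanol. Each plate gets 10 μL of inoculum at 10^5 cfu/mL. Incubation at 25 °C, 48 h for yeasts and 120 h for dermatophytes and molds. Organisms are ATCC strains or clinical isolates.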

[2] = tested on: Candida albicans; assay: In vivo evaluation of minimum inhibitory concentration against Candida albicans 406; assay type: functional
Method in brief: (§2)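 Broth macrodilution MIC following NCCLS M27-P, in RPMI-1640 buffered with 0.165 M MOPS. Fluconazole was dissolved in water and other drugs in DMSO. C. parapsilosis ATCC 22019 served as the reference strain in every run. MIC was the lowest concentration giving turbidity at or below the 80% inhibition standard.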

[3] = tested on: Candida albicans; assay: In vivo evaluation of minimum inhibitory concentration against Candida albicans 60; assay type: functional; method in brief: as §2
[4] = tested on: Trichophyton benhamiae; assay: In vitro evaluation of minimum inhibitory concentration against Trichophyton mentagrophytes 23; assay type: functional, Arthroderma benhamiae; method in brief: as §1
[5] = tested on: Mus sp.; assay: In vivo evaluation of % survival rate after peroral administration on 9th day at dose 2.5 mg/kg; assay type: functional; conditions: route oral, 2.5 mg/kg
[6] = tested on: Trichophyton rubrum; assay: In vitro evaluation of minimum inhibitory concentration against Trichophyton rubrum 90; assay type: functional; method in brief: as §1
[7] = tested on: Microsporum canis; assay: In vitro evaluation of minimum inhibitory concentration against Microsporum canis 47; assay type: functional; method in brief: as §1
[8] = tested on: Nakaseomyces glabratus; assay: In vitro evaluation of minimum inhibitory concentration against Torulopsis glabrata 78; assay type: functional; method in brief: as §1
[9] = tested on: Mus sp.; assay: In vivo evaluation of % survival rate after peroral administration on 3rd day at dose 2.5 mg/kg; assay type: functional; conditions: route oral, 2.5 mg/kg
[10] = tested on: Kluyveromyces marxianus; assay: In vivo Evaluation of minimum inhibitory concentration against Candida pseudotropicalis 13; assay type: functional; method in brief: as §1
[11] = tested on: Aspergillus fumigatus; assay: In vitro evaluation of minimum inhibitory concentration against Aspergillus fumigatus 33; assay type: functional; method in brief: as §1
[12] = tested on: Mus sp.; assay: In vivo evaluation of % survival rate after peroral administration on 7th day at dose 2.5 mg/kg; assay type: functional; conditions: route oral, 2.5 mg/kg
[13] = tested on: Meyerozyma guilliermondii; assay: In vitro evaluation of minimum inhibitory concentration against Candida guilliermondii 26; assay type: functional; method in brief: as §1
[14] = tested on: Mus sp.; assay: In vivo evaluation of % survival rate after peroral administration on 5th day at dose 2.5 mg/kg; assay type: functional; conditions: route oral, 2.5 mg/kg
[15] = tested on: Nannizzia gypsea; assay: In vitro evaluation of minimum inhibitory concentration against Microsporum gypseum 22; assay type: functional; method in brief: as §1
[16] = tested on: Pichia kudriavzevii; assay: In vitro evaluation of minimum inhibitory concentration against Candida krusei 70; assay type: functional; method in brief: as §1
[17] = tested on: Candida albicans; assay: In vitro evaluation of minimum inhibitory concentration against Candida albicans 76; assay type: functional; method in brief: as §1

C[C@H]1N(C(=O)c2ccc(C(F)(F)F)cc2)CCO[C@@]1(Cn1cncn1)c1ccc(F)cc1F (stereo in doubt; (+)-41) was tested, and the MIC [1] was over 80 µg/mL, the MIC [2] was over 80 µg/mL and the MIC [3] was over 80 µg/mL. The MIC [4] was over 80 µg/mL, the Survival [5] was 0% and the MIC [6] was 80 µg/mL (≈ 172 µM). For the same molecule, the MIC [7] was over 80 µg/mL, the MIC [8] was over 80 µg/mL and the Survival [9] was 10%. For the same molecule, the MIC [10] was 10 µg/mL (≈ 21.4 µM), the MIC [11] was over 80 µg/mL and the Survival [12] was 0%. For the same molecule, the MIC [13] was over 80 µg/mL, the Survival [14] was 0% and the MIC [15] was over 80 µg/mL. The MIC [16] was over 80 µg/mL and the MIC [17] was over 80 µg/mL.
